Source: PubChem BioAssay (several laboratories)
SENP1 inh: inhibitors of human SENP1 SUMO protease catalytic domain. recombinant SENP1 catalytic domain, CyPet-SUMO1-YPet FRET cleavage. inhibition, % at 10 µM. hit rate 0.21% among 360,000. AID 624204;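 active = inhibition at least 30% at 10 µM, raw YFP signal under a set limit, fluorescence ratio 0.5 to 1.5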;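 also: 0% = enzyme with DMSO and 100% = no enzyme wells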
Target sequence (Q9P0U3 419-644 limits assumed): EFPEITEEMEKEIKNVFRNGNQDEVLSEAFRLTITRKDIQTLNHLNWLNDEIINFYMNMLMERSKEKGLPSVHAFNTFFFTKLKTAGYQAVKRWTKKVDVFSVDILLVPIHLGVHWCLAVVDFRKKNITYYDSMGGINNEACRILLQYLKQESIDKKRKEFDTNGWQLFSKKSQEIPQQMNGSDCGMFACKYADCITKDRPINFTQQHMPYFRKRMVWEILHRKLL
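Test system: hSENP1 catalytic domain, recombinant; Amount: 20 pM final SENP1 enzyme; Medium: Tris pH 8 buffer plus EDTA, NaCl, BME, BSA, NP40, catalase; Schedule: 50 min enzyme reaction, room temperature, light-protected; Technique: FRET fluorescence in CFP and YFP emission channels; Controls: no-enzyme wells low, DMSO-plus-enzyme wells high control.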
Cardio protect: protects H9c2 cardiomyocytes from peroxide injury. H2O2 injury protection, ATPLite, 2 h. protection from H2O2 cell death, % at 20 µM. hit rate 0.63% among 360,000;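 active = compounds giving at least 50% protection of heart cells from peroxide-induced death in the single-dose screen, raw or plate-pattern-corrected value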;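 also: 0% = DMSO wells with peroxide and 100% = DMSO wells without peroxide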
NR3A LBD binder: modulators (binders) of human NR3A ligand-binding domain. NR3A LBD differential scanning fluorimetry, Tm shift; 0% = protein alone, 100% = glycine-bound protein. AID 1259313. Tm shift relative to glycine control, % at 25 µM. hit rate 2.5% among 340,000;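 active = melting temperature shift of at least 10% of the positive control shift, at one fixed dose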
iPSC survival up: enhancers of human iPSC single-cell survival. hiPSC single-cell survival, ATPlite luminescence; 100% = ROCK inhibitor wells, 0% = DMSO. survival enhancement, % at 20 µM. hit rate 0.044% among 360,000. AID 602274; in the data active = survival enhancement above about 18%;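 also: cells exposed to compounds for 16 hours before the ATP read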
FAS TE block: FAS thioesterase (human) inhibition. P49327. recombinant FAS-TE, OMFH fluorogenic substrate, fluorescence endpoint. inhibition, % at 15 µM. hit rate 0.67% among 360,000. AID 602261;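 active = compounds whose normalised, plate-corrected inhibition of enzyme fluorescence in the single-dose primary screen is 50% or more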;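 also: 0% = DMSO with enzyme and 100% = substrate without enzyme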
Arr AP2 block: inhibitors of human beta-arrestin and AP2 interaction; FITC-arrestin peptide / GST-AP2 beads, flow cytometry; AP2 beta2 appendage carries R879A mutation; inhibition, % at 10 µM; hit rate 0.31% among 340,000;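 active = inhibition above a set limit, near 3 SD of compounds lacking own fluorescence, cut at about 54% in these data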;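 also: plate controls were DMSO wells for no effect and 5 µM unlabelled arrestin peptide for full effect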
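Material – AP2 appendage R879A on GSH beads · Buffer or medium – PBS with 0.05% Tween 20 and 0.1% BSA · Probe or stimulus – fluorescein-tagged arrestin peptide at 50 nM final · Incubation – compound with beads 12 min RT, then probe 1 h RT · Detection – high-throughput flow cytometry of beads, ex 488, em 535 nm · Evaluation – percent response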
* hit, by the source's call; · = no result given. This is a sample that favours compounds with a hit; in the whole collection about 4% have one here.

SMILES	SENP1 inh	Cardio protect	NR3A LBD binder	iPSC survival up	FAS TE block	Arr AP2 block
O=C(Nc1ccc(NC(=S)NC(=O)c2cccs2)cc1)c1ccco1	1	5	13*	0	4	13
CC(C)CN1C(=O)c2ccc(NC(=O)c3cccs3)cc2C1=O	2	-9	3	4	3	-6
CCn1c(SCC(=O)NCc2ccccc2)nc2nc3c(cc2c1=O)CCCC3	-6	6	-1	2	-3	3
O=C(Oc1ccc2c(-c3ccccc3)cc(=O)oc2c1)c1cccs1	-42	40	3	0	21	7
Cc1nn(-c2ccccc2)cc1/C=N/NC(=O)c1cccs1	-1	8	20*	0	1	9
COC(=O)C[C@@H]1C[C@H]2c3cc(N(C)C)ccc3O[C@H]2[C@H](CO)O1	-1	2	·	0	-9	·
CCOCCCNC(=O)c1ccc2nc(-c3ccc(OC)c(OC)c3)c(-c3ccc(OC)c(OC)c3)nc2c1	-26	50*	-2	0	-7	3
O=C(Nc1ccc2nc(-c3ccccc3)[nH]c2c1)c1ccco1	-1	5	10	-2	-4	9
CCCCN(C)C(=O)c1sc(=O)n(Cc2ccc(Cl)c(Cl)c2)c1C	-3	-2	·	-3	8	·
CCOc1ccc(NC(=S)Nc2ccc3nsnc3c2)cc1	-26	-19	22*	0	10	-2
CCCCCCN1CCN(C2CN(Cc3cn(Cc4ccc(C)cc4)nn3)S(=O)(=O)C2)CC1 (configuration not stated)	-2	·	·	-1	11	·
O=C(COc1ccccc1)Nc1ccc(NC(=O)c2ccco2)cc1	0	1	9	0	1	43
CN(Cc1ccccc1F)C(=O)c1cccc(NC(=O)CC2SC(N3CCCCC3)=NC2=O)c1 (configuration not stated)	-5	-6	-1	0	-7	38
CC(=O)Nc1ccc(C(=O)N2CCCCC2c2cc(C(=O)NC(C)C)no2)cc1 (configuration not stated)	3	3	·	0	-4	·
C/C(=N\OC(=O)Nc1ccc(Cl)cc1)c1ccc(F)c(F)c1	1	-5	36*	0	20	-2
Oc1c(Br)cc(Br)cc1CNc1ccc(F)cc1	-35	-16	11*	-1	26	-5
O=C(Nc1nnc(CSCc2ccc(Cl)cc2)s1)c1cccc([N+](=O)[O-])c1	2	-12	19*	16	42	11
CC(C)CCN1C(=O)c2cccc3c(N)ccc(c23)C1=O	-34	5	14*	0	-148	53
COc1ccc(Nc2nc(N)c([N+](=O)[O-])c(NC3CCCCC3)n2)cc1	2	-15	11*	0	29	23
CC(=O)Nc1ccc(NC(=O)c2cc(-c3cc(C)c(C)cc3O)n[nH]2)cc1	4	2	32*	0	-3	27
O=C(Cc1c(C(=O)O)[nH]c2ccc(Cl)cc12)Nc1ccc2c(c1)OCCO2	1	6	12*	3	9	5
CC1(C(=O)NCc2cccs2)Cc2c(-c3cccc(C(F)(F)F)c3)ccnc2O1 (configuration not stated)	-1	-3	·	-1	12	·
O=C(N/N=C/c1ccccn1)c1cc(-c2cccc3ccccc23)n[nH]1	-1	56*	-14	-1	18	-14
COc1ccc(CNc2nn3c(-c4cccc(C(=O)N(C)C)c4)cnc3s2)cc1	0	76*	·	0	-3	·
Cc1c(NC(=O)c2cc(-c3cccs3)nc3ccccc23)c(=O)n(-c2ccccc2)n1C	-2	18	-3	-2	-1	-5
SMILES	SENP1 inh	Cardio protect	NR3A LBD binder	iPSC survival up	FAS TE block	Arr AP2 block
Clc1cccc(C2Nc3cccc4cccc(c34)N2)c1	7	4	-1	-1	25	55*
COc1ccc(CCNC(=O)c2cccs2)cc1	1	-3	31*	0	-4	28
COc1ccc(NS(=O)(=O)c2ccc(N3CCOCC3)c(NC(=O)c3ccc(F)cc3)c2)cc1	2	2	-15	-1	10	1
Cc1cn([C@H]2C[C@H](O)[C@@H](/C=C/C(=O)NCCC(C)C)O2)c(=O)[nH]c1=O	1	-3	·	-1	-7	·
CCCCn1nnnc1C(c1ccccc1)N1CCN(c2ccc(C(F)(F)F)cc2[N+](=O)[O-])CC1 (configuration not stated)	2	·	·	0	27	·
Cc1cc(C)cc(N2C(=O)C=CC2=O)c1	-3	-22	2	-1	3	30
Cn1c(N)c(C(=O)COC(=O)c2ccc(Cl)nc2)c(=O)n(C)c1=O	-11	4	-1	0	-2	-4
O=C(COC(=O)c1cc(NS(=O)(=O)c2cccs2)ccc1O)Nc1ccc(F)c(F)c1F	1	-11	-1	0	17	-4
COC(=O)c1cc2ccccn2c2c(C(=O)OC)c(C(=O)OC)cc1-2	-40	79*	2	11	-4	4
O=C(N/N=C/C=C\c1cccc([N+](=O)[O-])c1)c1cccnc1	2	4	12*	0	1	0
O=C1NN=C2CCCCCCC12 (configuration not stated)	2	0	·	-2	-3	·
Cc1ccc(S(=O)(=O)N/N=C/c2ccc(OCC(=O)Nc3ccccc3Cl)cc2)cc1	2	-1	18*	1	26	1
COc1ccc(C(=O)N/N=C/c2cc3ccccc3[nH]c2=O)cc1	-32	44	18*	0	4	2
CC(=O)C1=CCC(c2ccc(Cl)cc2)N(S(=O)(=O)c2ccccc2)C1 (configuration not stated)	1	-2	·	-1	16	·
C/C(=N\Nc1cccc([N+](=O)[O-])c1)c1ccccc1O	2	-16	31*	1	31	-6
O=C(NCCN1CCN(c2ccccc2)CC1)c1ccc2c(c1)[nH]c(=S)n1c3ccccc3nc21	-4	18	6	0	2	13
COc1ccc(-c2nnc(NC(=O)c3ccc(F)cc3)o2)cc1	3	68*	-2	1	-2	3
O=C(Nc1ccc(Cl)cc1)Nc1nnc(CSCc2ccccc2)s1	1	-23	-6	0	4	3
COc1ccc(NC(=O)c2ccc3[nH]c(C)c(C)c3c2)cc1	-3	-2	29*	-1	3	-3
COc1ccc(C2=Nc3ccccc3NC(=O)C2N(C(=O)c2ccnc3ccccc23)c2ccccc2)cc1 (configuration not stated)	3	-1	·	3	16	·
CC1(C(=O)NS(=O)(=O)c2ccc(Cl)cc2)CCN1C(=O)CCC1CCCC1 (configuration not stated)	3	0	·	7	4	·
O=S(=O)(NCc1csc(-c2cccnc2)n1)c1cccs1	-10	7	-1	-2	-5	-5
